Test results from ChEMBL document CHEMBL1221273, “Addressing time-dependent CYP 3A4 inhibition observed in a novel series of substituted amino propanamide renin inhibitors, a case study” (Bioorg Med Chem Lett, 2010).

Experiments:
CYP3A4 [1] = target: T1, CYP3A4 (Homo sapiens, UniProt P08684); experiment: Ratio of IC50 for human CYP3A4 without preincubation to IC50 for human CYP3A4 preincubated for 30 mins; conditions: read-out: Ratio IC50
Outline: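 Human liver microsomes (0.25 mg/mL) were preincubated 0 or 30 min at 37 °C with compound (0.03–200 µM) and 1 mM NADPH in 125 mM phosphate buffer. Testosterone (500 µM) was then added for 15 min at 37 °C. Reactions were quenched with acetonitrile and 6β-hydroxytestosterone was measured by HPLC-MS/MS. IC50s were determined under each condition, and the shift is the ratio of the 0-min to the 30-min IC50.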

Rattus norvegicus [2] = experiment: Antihypertensive activity in double transgenic rat hypertensive model assessed as reduction in blood pressure at 3 mg/kg, po; type: functional
Rattus norvegicus [3] = experiment: Antihypertensive activity in double transgenic rat hypertensive model assessed as time required to reduce blood pressure at 3 mg/kg, po; type: functional
[4] = Half life in Beagle dog at 3 mg/kg, po; type: ADME, organism-based, Canis lupus familiaris; set-up: dose 3 mg/kg, route oral; conditions: in vivo
[5] = Intrinsic clearance in human liver microsome; type: ADME; conditions: liver microsomes
Outline: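 Compound (1 µM) was incubated at 37 °C with human liver microsomes (1 mg/mL) and an NADPH regenerating system in 125 mM phosphate buffer. Samples were quenched with acetonitrile at 2, 5, 10, 20, 45 and 75 min and parent loss was followed by HPLC-MS/MS. CLint was calculated from the initial elimination rate constant.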

Rattus norvegicus [6] = experiment: Antihypertensive activity in double transgenic rat hypertensive model assessed as reduction in blood pressure at 1 mg/kg, po; type: functional
Rattus norvegicus [7] = experiment: Antihypertensive activity in double transgenic rat hypertensive model assessed as time required to reduce blood pressure at 1 mg/kg, po; type: functional
Cytochrome P450 3A4 [8] = target: T2, Cytochrome P450 3A4 (Homo sapiens, UniProt P08684); experiment: Inhibition of CYP3A4 in human liver microsome preincubated for 30 mins; type: ADME, microsomes
T2 sequence (P08684 whole entry): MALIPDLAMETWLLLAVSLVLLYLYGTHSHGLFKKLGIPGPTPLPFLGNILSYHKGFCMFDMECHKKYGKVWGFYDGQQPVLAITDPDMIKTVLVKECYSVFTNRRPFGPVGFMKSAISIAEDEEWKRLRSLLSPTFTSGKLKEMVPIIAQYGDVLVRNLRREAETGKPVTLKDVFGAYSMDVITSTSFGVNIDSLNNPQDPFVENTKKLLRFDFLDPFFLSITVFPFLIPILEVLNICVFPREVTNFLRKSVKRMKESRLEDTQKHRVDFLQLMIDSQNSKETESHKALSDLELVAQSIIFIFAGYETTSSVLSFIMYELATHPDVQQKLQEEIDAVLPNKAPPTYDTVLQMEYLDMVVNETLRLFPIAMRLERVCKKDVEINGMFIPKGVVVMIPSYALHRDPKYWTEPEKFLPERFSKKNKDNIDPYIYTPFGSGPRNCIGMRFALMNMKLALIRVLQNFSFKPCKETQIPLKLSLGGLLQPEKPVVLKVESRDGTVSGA
Outline: (§1)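 Human liver microsomes (0.25 mg/mL) pre-incubated 0 or 30 min at 37 °C with test compound (0.03–200 µM range as printed) and 1 mM NADPH in 125 mM phosphate buffer. Testosterone (500uM) then added as CYP3A substrate, 15 min further at 37 °C. Quenched with acetonitrile, centrifuged, and 6b-hydroxytestosterone formation read by HPLC-MS/MS. IC50 averaged over at least two replicates.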

CYP3A4 [9] = target: T1, CYP3A4; experiment: Inhibition of CYP3A4 in human liver microsome at 3 uM; type: ADME; conditions: liver microsomes
Renin [10] = target: T3, Renin (Homo sapiens, UniProt P00797); experiment: Inhibition of human recombinant renin in presence of pH 7.4 buffer
T3 sequence (P00797 whole entry): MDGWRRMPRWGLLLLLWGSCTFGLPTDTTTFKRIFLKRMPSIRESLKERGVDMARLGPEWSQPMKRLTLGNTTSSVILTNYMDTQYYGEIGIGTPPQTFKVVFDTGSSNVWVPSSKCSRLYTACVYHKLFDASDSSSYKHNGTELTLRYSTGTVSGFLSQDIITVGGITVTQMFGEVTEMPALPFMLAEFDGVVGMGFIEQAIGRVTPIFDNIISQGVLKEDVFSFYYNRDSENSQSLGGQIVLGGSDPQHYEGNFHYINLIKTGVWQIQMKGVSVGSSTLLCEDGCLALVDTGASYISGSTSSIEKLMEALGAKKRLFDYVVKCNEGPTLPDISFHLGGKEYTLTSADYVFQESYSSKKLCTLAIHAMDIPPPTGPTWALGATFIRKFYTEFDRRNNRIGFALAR
Outline: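 Recombinant human renin (3 pg/µL) in PBS pH 7.4 with 1 mM EDTA and 0.1% BSA, premixed with human tetradecapeptide (1–14) substrate and hydroxyquinoline sulfate. Compounds were diluted in DMSO and added, then incubated 3 h at 37 °C. AngI accumulation was measured by immunoassay. % inhibition was computed for each concentration and IC50 obtained by curve fitting. Values are the mean of at least two replicates.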

Renin [11] = target: T3, Renin; experiment: Inhibition of human recombinant renin in presence of plasma by immunoassay; type: cell-free
Outline: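 Pooled frozen human citrate plasma was spiked with recombinant human renin (150 pg/mL final). Compounds at various concentrations in DMSO were added to a 7:1 mix of plasma and anti-AngI trapping antibody (final antiserum 1:50,000) in Tris/EDTA pH 7.2, then incubated 2 h at 37 °C. AngI was read by immunoassay and IC50 fitted. Values are the mean of at least two replicates.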

[12] = Oral bioavailability in Sprague-Dawley rat at 30 mg/kg; type: ADME, organism-based; conditions: in vivo
[13] = Clearance in Sprague-Dawley rat at 30 mg/kg, po; type: ADME, organism-based; set-up: dose 30 mg/kg, route oral; conditions: in vivo
Rattus norvegicus [14] = experiment: Volume of distribution at steady state in Sprague-Dawley rat at 30 mg/kg, po; type: ADME, organism-based; set-up: dose 30 mg/kg, route oral; conditions: in vivo
[15] = Half life in Sprague-Dawley rat at 30 mg/kg, po; type: ADME, organism-based; set-up: dose 30 mg/kg, route oral; conditions: in vivo
CYP3A4 [16] = target: T1, CYP3A4; experiment: (§2) Inhibition of CYP3A4 in human liver microsome; type: ADME, microsomes; conditions: human, liver microsomes; outline: as §1
Cytochrome P450 3A4 [17] = target: T2, Cytochrome P450 3A4; experiment: as §2; type: ADME, microsomes; outline: as §1
[18] = Metabolic stability in human liver microsome assessed as compound remaining at 50 uM after 1 hr; type: ADME; conditions: liver microsomes, read-out: Stability
[19] = Metabolic stability in human liver microsome assessed as compound remaining at 20 uM after 1 hr; type: ADME; conditions: liver microsomes, read-out: Stability
[20] = Oral bioavailability in Beagle dog at 3 mg/kg; type: ADME, organism-based, Canis lupus familiaris; conditions: in vivo
[21] = Clearance in Beagle dog at 3 mg/kg, po; type: ADME, organism-based, Canis lupus familiaris; set-up: dose 3 mg/kg, route oral; conditions: in vivo
Canis familiaris = experiment: Volume of distribution at steady state in Beagle dog at 3 mg/kg, po; type: ADME, organism-based, Canis lupus familiaris; set-up: dose 3 mg/kg, route oral; conditions: in vivo

T1 sequence (P08684 whole entry): as the sequence (P08684 whole entry) above

Row | Structure (SMILES) | IC50 shift (CYP3A4 [1]) | also measured
1 | COCCc1ccc(Cl)c(CN(CC2CC2)C(=O)[C@@H](CN)Cc2ccc(OCCOc3c(Cl)cc(C)cc3Cl)cc2)c1 | 100 | 
2 | COCCc1ccc(Cl)c(C[C@H](C[C@@H](CN)Cc2ccc(OCCOc3c(Cl)cc(C)cc3Cl)cc2)C2CC2)c1 | 3.5 | 
3 | COCCCc1cc(CN(C(=O)[C@@H](CN)Cc2ccc(OCCOc3c(Cl)cc(C)cc3Cl)cc2)C2CC2)c(Cl)c[n+]1[O-] | 70 | 
4 | COCCc1ccc(Cl)c(CN(C(=O)[C@@H](CN)Cc2ccc(OCCOc3c(Cl)cc(C)cc3Cl)cc2)C2CC2)c1 | 110 | 
5 | COCCc1ccc(Cl)c(CN(C(=O)CCc2ccc(OCCOc3c(Cl)cc(C)cc3Cl)cc2)C2CC2)c1 | 40 | 
6 | COCCCc1cc(CN(C(=O)[C@@H](CN)Cc2ccc(OCCOc3c(Cl)cc(C)cc3Cl)cc2)C2CC2)cc(OCCOC)c1 | 1.5 | 
7 | Cc1cc(Cl)c(OCCOc2ccc(C[C@H](CN)C(=O)N(Cc3cc(CCCC#N)ccc3Cl)C3CC3)cc2)c(Cl)c1 | 120 | Activity (Rattus norvegicus [2]): 27 mmHg; Time (Rattus norvegicus [3]): 48 h
8 | CC(=O)N(C)Cc1ccc(Cl)c(CN(C(=O)[C@@H](CN)Cc2ccc(OCCOc3c(Cl)cc(C)cc3Cl)cc2)C2CC2)c1 | 35 | 
9 | COCCc1ccc(Cl)c(C[C@@H](C[C@@H](CN)Cc2ccc(OCCOc3c(Cl)cc(C)cc3Cl)cc2)C2CC2)c1 | 1.7 | 
10 | COCCCc1cc(CN(C(=O)[C@@H](CN)Cc2ccc(OCCOc3c(Cl)cc(C)cc3Cl)cc2)C2CC2)cc(OCCN2CCOCC2)c1 | < 1 | 
11 | COCCc1ccc(Cl)c(CN(CC2CCC2)C(=O)[C@@H](CN)Cc2ccc(OCCOc3c(Cl)cc(C)cc3Cl)cc2)c1 | 130 | 
12 | COCCc1ccc(Cl)c(CN(C(=O)[C@H](Cc2ccc(OCCOc3c(Cl)cc(C)cc3Cl)cc2)[C@H](C)N)C2CC2)c1 | 60 | 
13 | COCCCc1ccc(Cl)c(CN(C(=O)[C@@H](CN)Cc2ccc(OCCOc3c(Cl)cc(C)cc3Cl)cc2)C2CC2)c1 | 110 | half-life [4]: 17 h; CLint scaled [5]: 15 mL/min/kg; Activity (Rattus norvegicus [6]): 13 mmHg; Time (Rattus norvegicus [7]): 24 h; IC50 (Cytochrome P450 3A4 [8]): 120 nM; inhibition at 3 µM (CYP3A4 [9]): 7%; IC50 (Renin [10]): 0.09 nM; IC50 (Renin [11]): 2.4 nM; bioavailability [12]: 41%; CL/F [13]: 35 mL/min/kg; Vdss (Rattus norvegicus [14]): 12 L/kg; half-life [15]: 6 h; kinact (CYP3A4 [16]): 0.00157 s⁻¹; IC50 (Cytochrome P450 3A4 [17]): 14000 nM; Ki (Cytochrome P450 3A4 [17]): 3200 nM; remaining at 1 h, 50 µM [18]: 98%; remaining at 1 h, 20 µM [19]: 94%; bioavailability [20]: 32%; CL/F [21]: 16 mL/min/kg; Vdss (Canis familiaris): 8.4 L/kg
14 | Cc1cc(Cl)c(OCCOc2ccc(C[C@H](CN)C(=O)N(Cc3cc(CCS(C)(=O)=O)ccc3Cl)C3CC3)cc2)c(Cl)c1 | 50 | 
15 | COCCc1ccc(Cl)c(CN(C[C@@H](CN)Cc2ccc(OCCOc3c(Cl)cc(C)cc3Cl)cc2)C2CC2)c1 | 5.8 | 
16 | COCCc1ccc(Cl)c(CN(C(=O)[C@H](Cc2ccc(OCCOc3c(Cl)cc(C)cc3Cl)cc2)C(N)=O)C2CC2)c1 | 55 | 
17 | COCCCc1cc(CN(C(=O)[C@@H](CN)Cc2ccc(OCCOc3c(Cl)cc(C)cc3Cl)cc2)C2CC2)c(Cl)cn1 | 90 | 
18 | COCCc1ccc(Cl)c(CN(C(=O)[C@@H](CN)Cc2ccc(CCOc3c(Cl)cc(C)cc3Cl)cc2)C2CC2)c1 | 60 | 
19 | COCCCc1cc(CN(C(=O)[C@@H](CN)Cc2ccc(OCCOc3c(Cl)cc(C)cc3Cl)cc2)C2CC2)c2ccccc2n1 | 120 | 
20 | Cc1cc(Cl)c(OCCOc2ccc(C[C@H](CN)C(=O)N(Cc3cc(CCCC#N)cc4cccnc34)C3CC3)cc2)c(Cl)c1 | 140 | 
21 | COCCc1ccc(Cl)c(CN(C(=O)[C@@H](CN)Cc2ccccc2)C2CC2)c1 | 120 | 
22 | COCCc1ccc(Cl)c(CN(C(=O)[C@@H](CN)Cc2ccc(OCCOc3c(Cl)cc(C)cc3Cl)cc2)C2CCC2)c1 | 180 | 
23 | COCCc1ccc(Cl)c(CN(C)C(=O)[C@@H](CN)Cc2ccc(OCCOc3c(Cl)cc(C)cc3Cl)cc2)c1 | 40 | 
